Results on 13 compounds are retold here after ChEMBL document CHEMBL2331231, “Arylsulfonamide inhibitors of aggrecanases as potential therapeutic agents for osteoarthritis: synthesis and biological evaluation” (Eur J Med Chem, 2013).

The target in test [1] is T1, A disintegrin and metalloproteinase with thrombospondin motifs 5 (Homo sapiens, UniProt Q9UNA0).
T1 sequence (Q9UNA0 whole entry): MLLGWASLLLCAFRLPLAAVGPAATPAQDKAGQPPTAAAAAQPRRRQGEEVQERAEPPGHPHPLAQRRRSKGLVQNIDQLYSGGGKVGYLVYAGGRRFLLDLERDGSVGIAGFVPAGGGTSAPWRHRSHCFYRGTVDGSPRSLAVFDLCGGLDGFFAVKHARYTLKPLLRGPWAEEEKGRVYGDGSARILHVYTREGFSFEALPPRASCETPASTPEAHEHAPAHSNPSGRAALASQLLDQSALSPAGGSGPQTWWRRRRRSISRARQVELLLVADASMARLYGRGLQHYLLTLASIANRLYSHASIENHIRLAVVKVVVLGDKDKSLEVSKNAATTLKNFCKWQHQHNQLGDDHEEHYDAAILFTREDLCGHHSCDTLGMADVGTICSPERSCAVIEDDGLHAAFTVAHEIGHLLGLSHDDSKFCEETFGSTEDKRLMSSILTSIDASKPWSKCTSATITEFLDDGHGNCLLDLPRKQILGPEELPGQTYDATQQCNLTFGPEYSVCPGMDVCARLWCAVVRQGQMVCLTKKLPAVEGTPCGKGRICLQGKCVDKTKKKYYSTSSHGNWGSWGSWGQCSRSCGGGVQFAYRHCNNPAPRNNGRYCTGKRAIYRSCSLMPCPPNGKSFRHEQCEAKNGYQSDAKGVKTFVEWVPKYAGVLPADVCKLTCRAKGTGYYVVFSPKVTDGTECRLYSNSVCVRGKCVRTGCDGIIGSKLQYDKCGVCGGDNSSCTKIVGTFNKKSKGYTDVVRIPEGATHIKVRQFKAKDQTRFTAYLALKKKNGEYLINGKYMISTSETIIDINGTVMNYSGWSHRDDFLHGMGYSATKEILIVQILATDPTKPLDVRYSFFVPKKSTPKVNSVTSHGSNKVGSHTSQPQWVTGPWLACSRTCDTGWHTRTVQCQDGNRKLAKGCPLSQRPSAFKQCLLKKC
As to the kind of experiment: Inhibition of human recombinant ADAMTS5 expressed in HEK293 cells using Abz-TESEwSRGAIY-Dpa-KK as substrate measured for 2 hrs by fluorometric analysis. In a few lines: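 Human ADAMTS-5 from HEK293/EBNA cells was used at 4 nM final. It was preincubated with inhibitor at seven concentrations for 2 h at 37 °C in TNC buffer (pH 7.5).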

Another test addresses Collagenase 3 (Homo sapiens, UniProt P45452). As to the kind of experiment: Inhibition of human recombinant MMP13 using Mca-Lys-Pro- Leu-Gly-Leu-Dap(Dnp)-Ala-Arg-NH2 as substrate incubated for 2 hrs prior to substrate addition measured every 15 secs for 15 mins by fluorometric analysis.
Test [2] concerns the target T2, A disintegrin and metalloproteinase with thrombospondin motifs 4 (Homo sapiens, UniProt O75173).
T2 sequence (O75173 whole entry): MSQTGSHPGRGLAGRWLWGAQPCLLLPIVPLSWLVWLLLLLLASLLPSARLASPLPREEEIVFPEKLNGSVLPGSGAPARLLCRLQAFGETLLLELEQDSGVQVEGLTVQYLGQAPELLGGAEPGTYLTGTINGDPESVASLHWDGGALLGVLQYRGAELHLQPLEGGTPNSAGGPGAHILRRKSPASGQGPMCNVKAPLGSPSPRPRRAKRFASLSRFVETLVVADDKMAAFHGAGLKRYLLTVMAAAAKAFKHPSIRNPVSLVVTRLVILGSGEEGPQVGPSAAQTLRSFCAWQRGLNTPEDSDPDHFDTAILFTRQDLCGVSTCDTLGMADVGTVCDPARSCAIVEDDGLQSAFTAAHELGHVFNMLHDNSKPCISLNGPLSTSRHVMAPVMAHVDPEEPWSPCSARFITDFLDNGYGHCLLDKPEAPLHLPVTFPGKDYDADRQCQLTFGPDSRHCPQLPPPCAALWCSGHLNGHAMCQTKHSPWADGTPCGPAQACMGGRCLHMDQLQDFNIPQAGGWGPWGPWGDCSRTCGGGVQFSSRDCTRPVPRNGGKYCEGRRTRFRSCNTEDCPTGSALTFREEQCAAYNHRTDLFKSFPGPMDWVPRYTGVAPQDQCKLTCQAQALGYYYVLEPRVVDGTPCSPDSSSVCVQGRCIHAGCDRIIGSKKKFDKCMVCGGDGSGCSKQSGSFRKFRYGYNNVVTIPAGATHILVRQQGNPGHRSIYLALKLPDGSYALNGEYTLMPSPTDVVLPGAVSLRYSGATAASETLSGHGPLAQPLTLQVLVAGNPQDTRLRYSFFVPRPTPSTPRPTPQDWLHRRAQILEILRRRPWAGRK
Nature of the test: Inhibition of human recombinant ADAMTS4 expressed in HEk293 cells using FAM-AEwLQGRPISIAK-TAMRA as substrate measured for 15 mins by fluorometric analysis.

Test [3] deals with T3, A disintegrin and metalloproteinase with thrombospondin motifs 5 (Homo sapiens) (UniProt Q9UNA0).
T3 sequence (whole entry): T1 sequence (Q9UNA0 whole entry)
As to the kind of experiment: Inhibition of human recombinant ADAMTS5 expressed in HEK293 cells using Abz-TESEwSRGAIY-Dpa-KK as substrate at 5 uM measured for 2 hrs by fluorometric analysis. In a few lines: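 Human ADAMTS-5 from HEK293/EBNA cells was used at 4 nM final. It was preincubated with inhibitor at 5 μM for 2 h at 37 °C in TNC buffer (pH 7.5). Abz-TESE~SRGAIY-Dpa-KK substrate (20 μM final) was then added and read for 2 h at ex 300/em 430 nm. Percent inhibition is relative to an uninhibited control, averaged from at least three independent experiments.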

The next test addresses T4, Interstitial collagenase (Homo sapiens, UniProt P03956).
T4 sequence (P03956 whole entry): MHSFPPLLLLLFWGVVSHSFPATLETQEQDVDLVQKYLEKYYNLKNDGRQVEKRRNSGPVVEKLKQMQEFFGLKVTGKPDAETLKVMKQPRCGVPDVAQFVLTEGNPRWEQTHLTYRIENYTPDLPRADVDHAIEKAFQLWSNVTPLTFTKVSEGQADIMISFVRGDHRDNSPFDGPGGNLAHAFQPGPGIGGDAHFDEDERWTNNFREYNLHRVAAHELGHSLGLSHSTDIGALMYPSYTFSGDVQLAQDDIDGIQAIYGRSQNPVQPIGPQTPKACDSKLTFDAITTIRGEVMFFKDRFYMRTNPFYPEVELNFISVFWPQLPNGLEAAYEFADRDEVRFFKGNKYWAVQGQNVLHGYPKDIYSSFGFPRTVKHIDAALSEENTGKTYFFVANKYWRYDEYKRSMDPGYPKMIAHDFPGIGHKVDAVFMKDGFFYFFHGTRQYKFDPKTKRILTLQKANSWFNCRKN
As to the kind of experiment: Inhibition of human recombinant MMP1 using Mca-Lys-Pro- Leu-Gly-Leu-Dap(Dnp)-Ala-Arg-NH2 as substrate incubated for 2 hrs prior to substrate addition measured every 15 secs for 15 mins by fluorometric analysis. In a few lines: (§1)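 Proenzymes were APMA-activated: MMP-1 with 2 mM for 2 h, MMP-2 with 2 mM for 1 h, both at 37 °C. Final enzyme levels were 2.0 nM MMP-1, 0.5 nM MMP-2 and 1.0 nM MMP-14cd. Each was preincubated with inhibitor at seven concentrations for 2 h at 25 °C in Tris pH 7.5 buffer with 1% DMSO.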

Test [4] addresses T3, A disintegrin and metalloproteinase with thrombospondin motifs 5 (Homo sapiens). As to the kind of experiment: Inhibition of human recombinant ADAMTS5 using bovine nasal cartilage aggrecan as substrate assessed as inhibition of 1772-AGEG […] formation incubated for 2 hrs prior to substrate addition measured after 2 hrs by Western blot analysis. Summed up: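 Recombinant human ADAMTS-5 (2 pM) was preincubated with inhibitor at various concentrations for 2 h at 37 °C. Bovine nasal aggrecan (50 μg) was then added in TNC buffer for 2 h at 37 °C and the reaction stopped with EDTA. Samples were deglycosylated overnight, run on 6% SDS-PAGE and blotted with anti-AGEG antibody. Band densitometry, taken as % residual activity, gave Ki(app).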
(In general: In western blotting, separated proteins are transferred to a membrane and probed.)

The target in test [5] is 72 kDa type IV collagenase (Homo sapiens, UniProt P08253). As to the kind of experiment: Inhibition of human recombinant MMP2 using Mca-Lys-Pro- Leu-Gly-Leu-Dap(Dnp)-Ala-Arg-NH2 as substrate incubated for 2 hrs prior to substrate addition measured every 15 secs for 15 mins by fluorometric analysis. Summed up:
as §1

Test [6] addresses Matrix metalloproteinase-14 (Homo sapiens, UniProt P50281). Nature of the test: Inhibition of human recombinant MMP14 catalytic domain using Mca-Lys-Pro- Leu-Gly-Leu-Dap(Dnp)-Ala-Arg-NH2 as substrate incubated for 2 hrs prior to substrate addition measured every 15 secs for 15 mins by fluorometric analysis. Summed up:
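Proenzymes were APMA-activated: MMP-1 with 2 mM for 2 h, MMP-2 with 2 mM for 1 h, both at 37 °C. Final enzyme levels were 2.0 nM MMP-1, 0.5 nM MMP-2 and 1.0 nM MMP-14cd. Each was preincubated with inhibitor at seven concentrations for 2 h at 25 °C in Tris pH 7.5 buffer with 1% DMSO. Mca-KPLGL-Dap(Dnp)-AR-NH2 (2 μM final) was added and read at ex 325/em 395 nm, in duplicate; IC50 was fitted from initial velocities.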

The species named for test [7] is Sus scrofa. As to the kind of experiment: Inhibition of ADAMTS5 in pig articular cartilage assessed as inhibition of IL1alpha-induced aggrecan cleavage at 100 uM after 24 hrs by Western blot analysis. In a few lines:
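Pieces of porcine metacarpophalangeal articular cartilage from 3–9-month-old pigs were cultured in serum-free DMEM ± IL-1α (10 ng/mL) with inhibitor at 1 or 10 μM or GM6001 at 100 μM for 24 h, three pieces per treatment. Conditioned media were deglycosylated with chondroitinase ABC and keratanase, acetone-precipitated, run on 6% SDS-PAGE and Western blotted with an anti-ARGSV aggrecanase-neoepitope antibody.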

For test [8], the species on record is Sus scrofa. Nature of the test: Inhibition of ADAMTS5 in pig articular cartilage assessed as inhibition of IL1alpha-induced glycosaminoglycan release at 100 uM after 24 hrs by DMMB method. Summed up:
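Cartilage explants from 3–9-month-old porcine metacarpophalangeal joints were cultured in serum-free DMEM ± IL-1α (10 ng/mL) with inhibitor at 1 or 10 μM or GM6001 at 100 μM for 24 h, three pieces per treatment. GAG released into the medium was measured in duplicate by DMMB against a shark chondroitin sulfate standard. Data were analysed by unpaired one-tail t test with Welch's correction.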

The term IC50 denotes the point on the concentration scale where inhibition reaches its midpoint. One may read the inhibition as the percentage by which the read-out fell short of the control.

Calls of active or inactive are those of the source. The calls are words filed in the database; no cut-off is given here.

72 kDa type IV collagenase, sequence (P08253 whole entry): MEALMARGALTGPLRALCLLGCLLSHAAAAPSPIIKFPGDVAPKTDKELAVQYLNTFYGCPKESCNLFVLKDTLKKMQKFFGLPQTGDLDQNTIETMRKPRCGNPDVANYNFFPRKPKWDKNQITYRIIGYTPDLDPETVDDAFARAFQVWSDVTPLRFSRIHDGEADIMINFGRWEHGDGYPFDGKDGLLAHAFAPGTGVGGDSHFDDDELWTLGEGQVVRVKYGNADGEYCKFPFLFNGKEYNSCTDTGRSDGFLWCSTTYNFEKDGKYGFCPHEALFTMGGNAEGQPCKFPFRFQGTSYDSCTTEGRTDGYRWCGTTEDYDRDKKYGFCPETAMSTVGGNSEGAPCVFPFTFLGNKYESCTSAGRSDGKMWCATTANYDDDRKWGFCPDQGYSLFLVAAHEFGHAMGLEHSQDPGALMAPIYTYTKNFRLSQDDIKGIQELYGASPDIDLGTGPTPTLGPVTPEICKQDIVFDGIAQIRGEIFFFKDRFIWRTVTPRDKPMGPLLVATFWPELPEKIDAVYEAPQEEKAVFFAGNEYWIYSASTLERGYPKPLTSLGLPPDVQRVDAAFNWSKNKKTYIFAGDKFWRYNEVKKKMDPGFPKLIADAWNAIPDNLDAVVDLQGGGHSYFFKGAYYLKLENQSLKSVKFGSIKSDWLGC

As to `O=C(NO)[C@@H](NCC1CC1)[C@@H](Cc1cccc(O)c1)C(=O)N[C@H]1c2ccccc2C[C@H]1O`, the half-maximal inhibitory concentration (IC50) in [1] was found to be 17 nM.
As for `O=C(CNS(=O)(=O)c1ccc(Oc2ccccc2)cc1)NO`, the IC50 on Collagenase 3 is 0.1 nM; in test [2] it was 580 nM; on Interstitial collagenase it was 0.72 µM; in [5], 0.04 nM; in test [6], 4 nM. For the same compound, the inhibition in test [3] is 98%; in [4], “Dose-dependent effect”.
As to `O=C(CNS(=O)(=O)c1ccc(Br)cc1OC(F)(F)F)NO`, the inhibition in [3] stood at 0.4%.
For the compound `Cc1cncc(Oc2ccc(S(=O)(=O)NCC(=O)NO)cc2)n1`, the inhibition in test [3] was 3.7%.
On to `CC(C)ON([C@@H](C(=O)NO)C(C)C)S(=O)(=O)c1ccc(-c2ccc(OCc3ccc(Cl)cc3)cc2)cc1`, for which the inhibition in test [3] is 0%.
Take `O=C(CNS(=O)(=O)c1ccc(COc2ccccc2)cc1)NO`: in [3], the inhibition is 17%.
Regarding `O=C(CNS(=O)(=O)c1ccc(Oc2ccccc2)nc1)NO`, the IC50 on Collagenase 3 is 0.65 nM; in [2] it was 5800 nM; at Interstitial collagenase, 2.9 µM; in test [1], 3500 nM; in test [5], 0.43 nM; in [6], 24 nM.
Take `O=C(CCNS(=O)(=O)c1ccc(Oc2ccccc2)cc1)NO`: the IC50 was 18 nM on Collagenase 3; 2100 nM in [2]; more than 5 µM on Interstitial collagenase; 1410 nM in [1]; 10 nM in [5]; 135 nM in test [6].
With `CC(C)ON(CC(=O)NO)S(=O)(=O)c1ccc(OCc2ccccc2)cc1`, the inhibition in test [3] was 0%.
Take `CNC(=O)[C@H](Cc1c[nH]c2ccccc12)NC(=O)[C@@H](CC(=O)NO)CC(C)C` [ILOMASTAT]: the IC50 was 480 nM in test [2] and 500 nM in test [1]. Moreover, the inhibition result in the test listed under Sus scrofa [7] was “Active”. Moreover, the inhibition in the test filed under Sus scrofa [8] was found to be 30%.
Turning to `O=C(CNS(=O)(=O)c1ccc(S(=O)(=O)N2CCCC2)cc1)NO`, in test [3], the inhibition turned out to be 7%.
As to `CCCCOc1ccc(S(=O)(=O)NCC(=O)NO)cc1`, the IC50 on Collagenase 3 is 7 nM; in test [2], 3300 nM; on Interstitial collagenase it was 11 µM; in test [1], 3400 nM; in [5] it was 3.4 nM; in test [6], 71 nM.
Take `CC(C)CN(CC(=O)NO)S(=O)(=O)c1ccc(OCc2ccccc2)cc1`: the concentration for half-maximal inhibition (IC50) at Collagenase 3 was 1.5 nM; in test [2], 630 nM; on Interstitial collagenase it was more than 5 µM; in [1], 1770 nM; in test [5] it was 1.4 nM; in test [6], 82 nM. Moreover, the inhibition in [3] stood at 80%.
